According to ChEMBL document CHEMBL4689842, “EUbOPEN Chemogenomics Library wave 1” (2021):

Tested on: Fibroblast
Experiment: Multiplex assay against human fibroblast
Assay type: toxicity, cell-based
How it was run: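 Imaging took place on a CQ1 microscope at 37°C and 5% CO2 once compound had been added to live cells stained at seeding with Hoechst33342, BioTracker Green Microtubule Cytoskeleton Dye, MitoTracker Red and Annexin V Alexa Fluor 680. CellPathfinder machine-learning gating classed cells as Hoechst high-intensity objects or normal cells, classed normal cells as having healthy, pyknosed or fragmented nuclei, and classed pyknosed cells as mitotic or apoptotic. Tubulin, mitochondrial-mass and membrane-permeability phenotypes are per cents of the healthy-nucleus cells.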

[1] = 12 h, 1 µM, compound concentration 1 uM, replicate 1
[2] = 12 h, 1 µM, compound concentration 1 uM, replicate 2
[3] = 12 h, 10 µM, compound concentration 10 uM, replicate 1
[4] = 12 h, 10 µM, compound concentration 10 uM, replicate 2
[5] = 24 h, 1 µM, compound concentration 1 uM, replicate 1
[6] = 24 h, 1 µM, compound concentration 1 uM, replicate 2
[7] = 24 h, 10 µM, compound concentration 10 uM, replicate 1
[8] = 24 h, 10 µM, compound concentration 10 uM, replicate 2

With `CN1CCN(C(=O)C(C)(C)c2ccc(C(=O)Nc3cn4cc(-c5cc(C(C)(C)C)cc(C(C)(C)C)c5)ccc4n3)cc2)CC1` [T3-CLK-N] the “Population Apoptotic (%)” value [1] was 84%, the “Population Fragmented Nuclei (%)” value [1] was 34% and the “Population Healthy Nuclei (%)” value [1] was 52%. For the same compound, the “Population Hoechst High Intensity Objects (%)” value [1] was 19%, the “Population Membrane Permeable-Phenotype (%)” value [1] was 8% and the “Population Mitochondria Different-Phenotype (%)” value [1] was 1%. The “Population Mitotic Cells (%)” value [1] was 16%, the “Population Normal (%)” value [1] was 80% and the “Population Pyknosed Nuclei (%)” value [1] was 13%. For the same compound, the “Population Tubulin-Different-Phenotype (%)” value [1] was 3%, the “Total Cell Count” value [1] was 237 and the “Population Apoptotic (%)” value [2] was 42%. The “Population Fragmented Nuclei (%)” value [2] was 44%, the “Population Healthy Nuclei (%)” value [2] was 44% and the “Population Hoechst High Intensity Objects (%)” value [2] was 26%. For the same compound, the “Population Membrane Permeable-Phenotype (%)” value [2] was 14%, the “Population Mitochondria Different-Phenotype (%)” value [2] was 11% and the “Population Mitotic Cells (%)” value [2] was 57%. For the same compound, the “Population Normal (%)” value [2] was 73%, the “Population Pyknosed Nuclei (%)” value [2] was 11% and the “Population Tubulin-Different-Phenotype (%)” value [2] was 22%. For the same compound, the “Total Cell Count” value [2] was 83, the “Population Apoptotic (%)” value [3] was 78% and the “Population Fragmented Nuclei (%)” value [3] was 39%. The “Population Healthy Nuclei (%)” value [3] was 45%, the “Population Hoechst High Intensity Objects (%)” value [3] was 16% and the “Population Membrane Permeable-Phenotype (%)” value [3] was 23%. For the same compound, the “Population Mitochondria Different-Phenotype (%)” value [3] was 1%, the “Population Mitotic Cells (%)” value [3] was 21% and the “Population Normal (%)” value [3] was 83%. For the same compound, the “Population Pyknosed Nuclei (%)” value [3] was 14%, the “Population Tubulin-Different-Phenotype (%)” value [3] was 21% and the “Total Cell Count” value [3] was 260. For the same compound, the “Population Apoptotic (%)” value [4] was 50%, the “Population Fragmented Nuclei (%)” value [4] was 40% and the “Population Healthy Nuclei (%)” value [4] was 30%. The “Population Hoechst High Intensity Objects (%)” value [4] was 39%, the “Population Membrane Permeable-Phenotype (%)” value [4] was 30% and the “Population Mitochondria Different-Phenotype (%)” value [4] was 23%. The “Population Mitotic Cells (%)” value [4] was 50%, the “Population Normal (%)” value [4] was 60% and the “Population Pyknosed Nuclei (%)” value [4] was 28%. For the same compound, the “Population Tubulin-Different-Phenotype (%)” value [4] was 23%, the “Total Cell Count” value [4] was 69 and the “Population Apoptotic (%)” value [5] was 73%. For the same compound, the “Population Fragmented Nuclei (%)” value [5] was 31%, the “Population Healthy Nuclei (%)” value [5] was 51% and the “Population Hoechst High Intensity Objects (%)” value [5] was 16%. For the same compound, the “Population Membrane Permeable-Phenotype (%)” value [5] was 9%, the “Population Mitochondria Different-Phenotype (%)” value [5] was 2% and the “Population Mitotic Cells (%)” value [5] was 26%. For the same compound, the “Population Normal (%)” value [5] was 83%, the “Population Pyknosed Nuclei (%)” value [5] was 16% and the “Population Tubulin-Different-Phenotype (%)” value [5] was 6%. For the same compound, the “Total Cell Count” value [5] was 243, the “Population Apoptotic (%)” value [6] was 40% and the “Population Fragmented Nuclei (%)” value [6] was 42%. The “Population Healthy Nuclei (%)” value [6] was 48%, the “Population Hoechst High Intensity Objects (%)” value [6] was 28% and the “Population Membrane Permeable-Phenotype (%)” value [6] was 11%. The “Population Mitochondria Different-Phenotype (%)” value [6] was 11%, the “Population Mitotic Cells (%)” value [6] was 60% and the “Population Normal (%)” value [6] was 71%. The “Population Pyknosed Nuclei (%)” value [6] was 8%, the “Population Tubulin-Different-Phenotype (%)” value [6] was 11% and the “Total Cell Count” value [6] was 78. For the same compound, the “Population Apoptotic (%)” value [7] was 82%, the “Population Fragmented Nuclei (%)” value [7] was 32% and the “Population Healthy Nuclei (%)” value [7] was 54%. The “Population Hoechst High Intensity Objects (%)” value [7] was 10%, the “Population Membrane Permeable-Phenotype (%)” value [7] was 22% and the “Population Mitochondria Different-Phenotype (%)” value [7] was 5%. For the same compound, the “Population Mitotic Cells (%)” value [7] was 17%, the “Population Normal (%)” value [7] was 89% and the “Population Tubulin-Different-Phenotype (%)” value [7] was 30%. The “Total Cell Count” value [7] was 245, the “Population Apoptotic (%)” value [8] was 33% and the “Population Fragmented Nuclei (%)” value [8] was 55%. The “Population Healthy Nuclei (%)” value [8] was 30%, the “Population Hoechst High Intensity Objects (%)” value [8] was 38% and the “Population Membrane Permeable-Phenotype (%)” value [8] was 38%. For the same compound, the “Population Mitochondria Different-Phenotype (%)” value [8] was 15%, the “Population Mitotic Cells (%)” value [8] was 66% and the “Population Normal (%)” value [8] was 61%. The “Population Pyknosed Nuclei (%)” value [8] was 13%, the “Population Tubulin-Different-Phenotype (%)” value [8] was 23% and the “Total Cell Count” value [8] was 70.
